Hits are enriched below; roughly 1.9% of the tested compounds scored in any of these assays.
NR2E3 ag-1: activates human NR2E3 receptor. Q9Y5X4. CHO-S Gal4-NCOR/VP16-NR2E3 two-hybrid, luciferase. inhibition of corepressor binding, % at 3.98 µM. actives 0.35% (n = 360,000);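 active means inhibition above the mean of all tested compounds plus 3 SD, cut at about 70% in these data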;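 further: higher means lower luciferase signal from less NR2E3 corepressor binding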
PG9 binder: PG9 antibody binding by small molecule. TR-FRET gp120-PG9 antibody binding. inhibition, % at 6.7 µM. actives 0.43% (n = 360,000); in the data active means inhibition above about 8.5%
NR2E3 ag-2: agonists of human nuclear receptor NR2E3. Q9Y5X4. GST-NR2E3/biotin-RetCOR TR-FRET, 1536-well. inhibition of corepressor binding, % at 4.78 µM. actives 0.12% (n = 320,000). AID 2300;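 active means percent inhibition above the cutoff of mean plus 3 SD of all tested compounds, set per screening campaign, cut at about 20% in these data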
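Material: NR2E3–RetCOR corepressor complex | Quantity: 1.35 nM GST-tagged NR2E3 final | Schedule: 5 h at 4 °C | Replication: Singlicate compound wells | Reagent: RetCOR corepressor, biotinylated, 7 nM | Controls: Biotin wells as high control, 0.6% DMSO wells as low control | Signal: TR-FRET, Eu(K)-anti-GST donor, streptavidin-D2 acceptor, ex 340, em 617/671 nm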
MT1-MMP act inh: blocks activation of human MT1-MMP. actives 0.061% (n = 360,000). GFP/RFP ratio change, % at 20 µM. HT1080 RFP-PRO-GFP cells, GFP/RFP ratio fluorescence, overnight; percent of plate control window, DMSO zero;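 active means GFP/RFP ratio change of at least 30% with cell ATP level not reduced by more than half and red fluorescence within 50% of control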
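Assay system – RFP-PRO-GFP reporter HT1080 cells · Compound dosing – single dose of 20 µM compound, 1% DMSO final · Incubation – overnight compound exposure at 37 °C · Measure – GFP/RFP fluorescence ratio · Benchmarks – DMSO wells and RFP-L50D-GFP cells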
SKN-1 inh: C. elegans SKN-1 inhibition | C. elegans VP596 Pgst-4::GFP/RFP ratio, acrylamide-induced, 24 h | inhibition, % at 21.8 µM | actives 0.49% (n = 360,000) | AID 624304;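 active means interference check ratio from 0.5 to 1.5 plus GFP to RFP signal ratio inhibition reaching or exceeding a fixed threshold, cut at about 30% in these data, passing the limit was not always enough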
NR1D1 modulator: Rev-erb alpha (human) modulation. activity, % at 10 µM. Rev-erbα–FITC-DNA binding, fluorescence polarization, 90 min. P20393. actives 0.79% (n = 370,000);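 active means activity above about 14%, limit read from the data; passing the limit was not always enough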
Target sequence (P20393 whole entry, looked up): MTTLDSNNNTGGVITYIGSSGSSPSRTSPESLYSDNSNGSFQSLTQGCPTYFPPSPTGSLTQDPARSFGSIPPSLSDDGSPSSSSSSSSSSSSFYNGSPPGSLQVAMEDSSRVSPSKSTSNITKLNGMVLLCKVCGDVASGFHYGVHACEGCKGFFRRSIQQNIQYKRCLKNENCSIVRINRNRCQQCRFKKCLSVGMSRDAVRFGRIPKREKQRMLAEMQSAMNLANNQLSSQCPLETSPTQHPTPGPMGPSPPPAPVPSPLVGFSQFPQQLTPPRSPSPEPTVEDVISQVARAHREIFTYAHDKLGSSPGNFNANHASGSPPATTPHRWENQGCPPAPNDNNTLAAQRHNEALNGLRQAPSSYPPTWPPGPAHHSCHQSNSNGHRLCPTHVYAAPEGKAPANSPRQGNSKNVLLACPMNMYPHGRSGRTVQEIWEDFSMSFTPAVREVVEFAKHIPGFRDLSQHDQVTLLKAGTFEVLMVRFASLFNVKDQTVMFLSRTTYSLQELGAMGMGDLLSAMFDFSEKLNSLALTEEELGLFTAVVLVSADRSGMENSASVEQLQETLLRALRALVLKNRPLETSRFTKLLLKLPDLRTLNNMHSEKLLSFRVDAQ
Each line names hits and unclear results; the compound was inactive in the other large screens.

COCCCNC(=O)C[C@H]1C[C@@]2(C(=O)OC)C(=C[C@H](C3CCCC3)O[C@@H]2C)N(Cc2ccc(Cl)cc2Cl)C1=O	none (no result: NR2E3 ag-1, PG9 binder, NR2E3 ag-2, MT1-MMP act inh, SKN-1 inh)
CC1(C)CC(=O)c2c(O)cc(OCC(=O)Nc3ccc(S(N)(=O)=O)cc3)cc2O1	none
O=c1oc2ccccc2cc1-c1csc(Cc2nc(-c3ccc(Cl)cc3)cs2)n1	none
COC(=O)[C@]12C[C@H](CC(=O)N3CCCCC3)C(=O)N(Cc3ccccc3)C1=C[C@H](C(C)C)O[C@@H]2C1CC1	none (no result: NR2E3 ag-1, NR2E3 ag-2, MT1-MMP act inh, SKN-1 inh)
Cc1c(C#N)c(O)n(CCO)c(=O)c1N=Nc1ccccc1	SKN-1 inh 39.7
CCOC(=O)c1nn(-c2ccccc2)cc1O	none
Cc1ccc(C(=O)NCCN2C(=O)C3C4C=CC(C4)C3C2=O)cc1 (stereo not given)	none (no result: NR2E3 ag-1, PG9 binder, NR2E3 ag-2, MT1-MMP act inh, SKN-1 inh)
O=[N+]([O-])c1ccc(/C=C/C2=NN(c3ccccc3)C(c3ccco3)C2)o1 (stereo not given)	SKN-1 inh 33 (no result: NR2E3 ag-2)
Clc1ccc(-c2nc(CSc3ccccn3)cs2)cc1	SKN-1 inh 58.4 (no result: NR2E3 ag-2)
CCN(CC)S(=O)(=O)c1cccc2c(N(C)C)cccc12	SKN-1 inh 45
O=C(COC(=O)CCNS(=O)(=O)c1ccccc1)Nc1ccc(OC(F)F)cc1	SKN-1 inh 45
Fc1ccc(/C=C/c2nnc(-c3cccs3)o2)cc1	SKN-1 inh 53.9
COc1ccc(C=O)cc1-c1cc(C(C)=O)c2n(c1=O)CCC2	none (no result: NR2E3 ag-1, PG9 binder, NR2E3 ag-2, MT1-MMP act inh, SKN-1 inh)
O=C(COC(=O)c1cc([N+](=O)[O-])ccc1N1CCOCC1)Nc1ccc(Cl)cc1	none
COC(=O)[C@H](Cc1ccccc1)NC(=O)[C@H]1C[C@@]2(N3CCCC3)c3ccccc3N(C(=O)OC(C)(C)C)[C@H]2N1C(=O)OC(C)(C)C	none (no result: NR2E3 ag-1, PG9 binder, NR2E3 ag-2, MT1-MMP act inh, SKN-1 inh)
CCOCC(=O)Nc1ccc(C)c(Cl)c1	SKN-1 inh 36 (no result: MT1-MMP act inh)
O=C(/C=C/Nc1ccc(Br)cc1F)c1ccccc1	SKN-1 inh 50
Brc1ccc(-c2nc(-c3cccnc3)no2)o1	SKN-1 inh 52.0
CCOC(=O)CN1C(=O)[C@]2(OCCC=C[C@H]2C)c2cc(OC)ccc21	none (no result: NR2E3 ag-1, NR2E3 ag-2, MT1-MMP act inh, SKN-1 inh)
Brc1ccc(-c2nc(-c3ccccc3)no2)o1	SKN-1 inh 79.0
CCn1c(CSc2nnc(-c3ccncc3)n2C)nc2cc(C(=O)O)ccc21	SKN-1 inh 40.6
O=C(/C=C\Nc1ccccn1)c1ccccc1	SKN-1 inh 61
COc1ccc(CNC(=O)c2c(N)n(CCCN3CCOCC3)c3nc4ccccc4nc23)cc1	SKN-1 inh 36
CCCCCCCn1c(=O)c(C(=O)OC)c(N)c2ccccc21	none
CCCCn1nnnc1NCc1ccc(C)s1	SKN-1 inh 41
Cc1ccc(CNc2ncnc3cc(Cl)ccc23)o1	none
COc1ccc(N2CCN(C(=O)c3ccc(NS(=O)(=O)c4ccc(F)c(F)c4)cc3)CC2)cc1	none
C(=C\c1nc(-c2ccncc2)no1)/c1ccccc1	SKN-1 inh 79
O=C(CSc1ccc2nnc(-c3ccc(F)cc3)n2n1)N1CCCc2ccccc21	none
Cc1cc(C)c(NC(=O)CS(=O)CC(=O)Nc2ccc(N3CCOCC3)cc2)c(C)c1 (stereo not given)	SKN-1 inh 35.1
CC(=O)c1cc2c(cc1N/C(=N/S(=O)(=O)c1ccc(C)cc1)c1ccccc1)OCO2	none
CCC(C)CN1C(=O)CN(S(C)(=O)=O)CC1(C)C(=O)NCc1ccccc1 (stereo not given)	none (no result: NR2E3 ag-1, NR2E3 ag-2)
O=C(NCCc1ccccc1)c1ccc2c(c1)S(=O)(=O)c1ccccc1C2=O	none
CSC1=Nc2ccccc2N=C(N2CCCC2)C1	none (no result: NR2E3 ag-1, NR2E3 ag-2, MT1-MMP act inh, SKN-1 inh)
c1ccc(-c2csc(-c3cccnc3)n2)cc1	SKN-1 inh 42
Cc1ccc(S(=O)(=O)N2CC=C(c3c(C)n(C)c4ccccc34)CC2)cc1	SKN-1 inh 52
CCn1nc(C(=O)OCC(=O)c2cc(C)n(Cc3cccs3)c2C)c2ccccc2c1=O	none
Nc1c(C(=O)NCc2ccccc2)c2nc3ccccc3nc2n1CCCN1CCOCC1	none
COc1ccc(-n2c(=O)[nH]cc(C(=O)Nc3ccc4c(c3)OCCO4)c2=O)cc1OC	none
COC(=O)c1cn(NC(=O)C2COc3ccccc3O2)c(=O)c2ccccc12 (stereo not given)	SKN-1 inh 36.1 (no result: MT1-MMP act inh)
CCOc1ccccc1NC(=O)C(CC(C)C)NC(=O)C1CCC(C)CC1 (stereo not given)	SKN-1 inh 41
Cc1cc(NS(=O)(=O)c2ccc(NC(=O)c3cc(-c4cccnc4)nc4ccc(Cl)cc34)cc2)no1	SKN-1 inh 37.0

From PubChem BioAssay
